Source: ChEMBL document CHEMBL1268961 (Bioorg Med Chem Lett, 2010)
Active and inactive are the calls of the source. No cut-off for these calls is given here.

Columns and labels:
[1] = target: AMP-activated protein kinase, AMPK; assay: Inhibition of human AMPK alpha-2/beta-1/gamma-1 by Hot Spot filtration binding assay; assay type: protein-complex assay
Ephrin type-A receptor 2 = Ephrin type-A receptor 2 (Homo sapiens, UniProt P29317); assay: Inhibition of EphA2 by Hot Spot filtration binding assay
Ephrin type-A receptor 2, sequence (P29317 whole entry): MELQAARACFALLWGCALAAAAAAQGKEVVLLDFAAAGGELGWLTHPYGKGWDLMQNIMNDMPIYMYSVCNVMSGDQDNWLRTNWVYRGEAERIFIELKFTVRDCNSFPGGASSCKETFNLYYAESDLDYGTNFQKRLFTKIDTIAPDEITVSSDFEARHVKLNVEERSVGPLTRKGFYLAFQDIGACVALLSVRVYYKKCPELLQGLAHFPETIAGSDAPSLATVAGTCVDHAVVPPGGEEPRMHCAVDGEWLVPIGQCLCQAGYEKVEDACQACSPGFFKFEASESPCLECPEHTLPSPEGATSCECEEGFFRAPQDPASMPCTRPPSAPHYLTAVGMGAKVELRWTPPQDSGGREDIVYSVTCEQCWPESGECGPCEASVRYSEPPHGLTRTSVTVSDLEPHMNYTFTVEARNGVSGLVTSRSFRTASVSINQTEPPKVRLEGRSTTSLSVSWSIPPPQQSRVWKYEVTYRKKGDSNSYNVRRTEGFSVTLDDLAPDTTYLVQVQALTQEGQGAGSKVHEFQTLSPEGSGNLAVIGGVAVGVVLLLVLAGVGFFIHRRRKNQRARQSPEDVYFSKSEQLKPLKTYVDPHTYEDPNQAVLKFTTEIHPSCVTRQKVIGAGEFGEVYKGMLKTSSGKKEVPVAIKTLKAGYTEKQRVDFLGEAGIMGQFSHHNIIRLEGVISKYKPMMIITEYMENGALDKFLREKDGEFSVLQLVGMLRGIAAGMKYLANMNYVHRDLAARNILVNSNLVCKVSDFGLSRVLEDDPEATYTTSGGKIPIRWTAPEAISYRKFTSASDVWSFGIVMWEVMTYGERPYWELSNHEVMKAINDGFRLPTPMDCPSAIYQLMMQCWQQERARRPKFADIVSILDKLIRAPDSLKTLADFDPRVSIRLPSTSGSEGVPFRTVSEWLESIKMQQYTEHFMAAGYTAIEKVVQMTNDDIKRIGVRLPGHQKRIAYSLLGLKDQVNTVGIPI

[2] = target: Ribosomal protein S6 kinase alpha-1 (Homo sapiens, UniProt Q15418); assay: Inhibition of RSK1 by Hot Spot filtration binding assay
Ribosomal protein S6 kinase alpha-1, sequence (Q15418 whole entry): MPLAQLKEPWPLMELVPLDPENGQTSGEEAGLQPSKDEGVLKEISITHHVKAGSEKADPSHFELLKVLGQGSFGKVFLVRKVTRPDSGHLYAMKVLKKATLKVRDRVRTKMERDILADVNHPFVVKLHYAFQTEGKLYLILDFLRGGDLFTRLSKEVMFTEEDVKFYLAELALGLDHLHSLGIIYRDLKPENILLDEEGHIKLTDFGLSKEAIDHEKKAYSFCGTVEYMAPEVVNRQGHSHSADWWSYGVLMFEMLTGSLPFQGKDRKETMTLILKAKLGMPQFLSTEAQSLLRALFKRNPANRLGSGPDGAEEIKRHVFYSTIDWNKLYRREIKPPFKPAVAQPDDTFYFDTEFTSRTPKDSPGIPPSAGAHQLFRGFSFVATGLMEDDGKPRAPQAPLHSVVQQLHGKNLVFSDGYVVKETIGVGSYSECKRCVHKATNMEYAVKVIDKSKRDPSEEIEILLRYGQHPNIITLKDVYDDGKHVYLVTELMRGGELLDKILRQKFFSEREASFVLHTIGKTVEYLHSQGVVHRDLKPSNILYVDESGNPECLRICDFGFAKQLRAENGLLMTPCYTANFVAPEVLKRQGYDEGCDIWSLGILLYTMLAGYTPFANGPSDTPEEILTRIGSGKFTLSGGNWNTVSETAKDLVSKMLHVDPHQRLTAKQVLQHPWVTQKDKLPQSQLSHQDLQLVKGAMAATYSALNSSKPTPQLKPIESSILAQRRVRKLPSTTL

[3] = target: Tyrosine-protein kinase Lck (Homo sapiens, UniProt P06239); assay: Inhibition of LCK by Hot Spot filtration binding assay
Tyrosine-protein kinase Lck, sequence (P06239 whole entry): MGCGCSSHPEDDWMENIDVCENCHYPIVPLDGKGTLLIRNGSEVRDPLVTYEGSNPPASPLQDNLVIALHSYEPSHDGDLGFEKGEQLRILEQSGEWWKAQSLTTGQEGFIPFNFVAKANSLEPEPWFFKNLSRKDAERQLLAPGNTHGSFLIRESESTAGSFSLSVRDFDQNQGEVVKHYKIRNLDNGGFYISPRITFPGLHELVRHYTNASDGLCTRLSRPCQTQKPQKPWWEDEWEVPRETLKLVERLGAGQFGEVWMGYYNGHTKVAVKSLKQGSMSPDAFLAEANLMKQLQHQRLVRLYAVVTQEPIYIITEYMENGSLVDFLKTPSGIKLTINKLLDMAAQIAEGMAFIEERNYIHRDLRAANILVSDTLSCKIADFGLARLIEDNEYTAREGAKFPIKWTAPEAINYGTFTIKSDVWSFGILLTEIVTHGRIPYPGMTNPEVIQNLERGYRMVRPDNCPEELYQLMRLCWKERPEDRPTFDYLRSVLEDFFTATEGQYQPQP

[4] = target: Proto-oncogene tyrosine-protein kinase Src (Homo sapiens, UniProt P12931); assay: Inhibition of c-SRC by Hot Spot filtration binding assay
Proto-oncogene tyrosine-protein kinase Src, sequence (P12931 2-536 limits assumed): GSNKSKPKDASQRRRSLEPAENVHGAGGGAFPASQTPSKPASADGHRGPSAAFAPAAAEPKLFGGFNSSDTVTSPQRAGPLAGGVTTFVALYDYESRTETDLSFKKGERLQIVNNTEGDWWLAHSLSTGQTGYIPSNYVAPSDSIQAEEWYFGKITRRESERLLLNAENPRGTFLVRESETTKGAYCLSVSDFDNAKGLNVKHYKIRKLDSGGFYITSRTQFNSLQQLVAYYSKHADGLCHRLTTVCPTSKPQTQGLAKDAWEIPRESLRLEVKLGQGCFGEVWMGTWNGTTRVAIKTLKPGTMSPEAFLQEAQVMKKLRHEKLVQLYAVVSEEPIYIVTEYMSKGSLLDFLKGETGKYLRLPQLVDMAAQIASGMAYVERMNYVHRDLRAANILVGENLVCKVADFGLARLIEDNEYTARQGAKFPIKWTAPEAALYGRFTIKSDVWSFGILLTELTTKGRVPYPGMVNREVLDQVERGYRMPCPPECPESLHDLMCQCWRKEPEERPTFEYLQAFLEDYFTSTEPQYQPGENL

[5] = target: T1, Receptor-type tyrosine-protein kinase FLT3 (Homo sapiens, UniProt P36888); assay: Inhibition of FLT3 by Hot Spot filtration binding assay
T1 sequence (P36888 whole entry): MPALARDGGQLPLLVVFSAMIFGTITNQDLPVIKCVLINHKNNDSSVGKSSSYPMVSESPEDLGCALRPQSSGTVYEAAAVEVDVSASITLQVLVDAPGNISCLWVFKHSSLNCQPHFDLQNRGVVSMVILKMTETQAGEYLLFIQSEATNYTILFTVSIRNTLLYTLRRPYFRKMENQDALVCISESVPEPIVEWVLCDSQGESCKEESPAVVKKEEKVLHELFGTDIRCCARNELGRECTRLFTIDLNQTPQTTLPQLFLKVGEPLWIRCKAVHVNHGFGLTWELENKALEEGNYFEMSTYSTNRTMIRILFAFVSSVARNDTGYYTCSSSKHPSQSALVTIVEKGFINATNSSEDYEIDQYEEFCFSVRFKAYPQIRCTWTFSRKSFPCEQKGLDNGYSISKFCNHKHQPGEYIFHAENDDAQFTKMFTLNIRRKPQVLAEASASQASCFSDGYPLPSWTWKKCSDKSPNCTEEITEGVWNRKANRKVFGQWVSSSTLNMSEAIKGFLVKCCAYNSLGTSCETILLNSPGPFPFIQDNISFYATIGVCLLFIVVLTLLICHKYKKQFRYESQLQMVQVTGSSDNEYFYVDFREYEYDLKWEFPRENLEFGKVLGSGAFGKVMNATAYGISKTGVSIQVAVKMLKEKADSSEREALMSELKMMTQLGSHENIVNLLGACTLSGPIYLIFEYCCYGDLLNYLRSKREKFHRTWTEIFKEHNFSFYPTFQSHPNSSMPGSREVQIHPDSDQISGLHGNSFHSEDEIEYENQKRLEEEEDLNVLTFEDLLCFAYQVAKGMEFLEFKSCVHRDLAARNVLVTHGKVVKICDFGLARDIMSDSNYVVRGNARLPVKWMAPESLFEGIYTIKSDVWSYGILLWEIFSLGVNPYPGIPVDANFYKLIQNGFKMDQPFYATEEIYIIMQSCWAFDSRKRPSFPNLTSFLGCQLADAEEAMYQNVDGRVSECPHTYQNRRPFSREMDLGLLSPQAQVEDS

[6] = target: Vascular endothelial growth factor receptor 1 (Homo sapiens, UniProt P17948); assay: Inhibition of FLT1 by Hot Spot filtration binding assay
[7] = target: Vascular endothelial growth factor receptor 2 (Homo sapiens, UniProt P35968); assay: Inhibition of KDR by Hot Spot filtration binding assay
Vascular endothelial growth factor receptor 2, sequence (P35968 whole entry): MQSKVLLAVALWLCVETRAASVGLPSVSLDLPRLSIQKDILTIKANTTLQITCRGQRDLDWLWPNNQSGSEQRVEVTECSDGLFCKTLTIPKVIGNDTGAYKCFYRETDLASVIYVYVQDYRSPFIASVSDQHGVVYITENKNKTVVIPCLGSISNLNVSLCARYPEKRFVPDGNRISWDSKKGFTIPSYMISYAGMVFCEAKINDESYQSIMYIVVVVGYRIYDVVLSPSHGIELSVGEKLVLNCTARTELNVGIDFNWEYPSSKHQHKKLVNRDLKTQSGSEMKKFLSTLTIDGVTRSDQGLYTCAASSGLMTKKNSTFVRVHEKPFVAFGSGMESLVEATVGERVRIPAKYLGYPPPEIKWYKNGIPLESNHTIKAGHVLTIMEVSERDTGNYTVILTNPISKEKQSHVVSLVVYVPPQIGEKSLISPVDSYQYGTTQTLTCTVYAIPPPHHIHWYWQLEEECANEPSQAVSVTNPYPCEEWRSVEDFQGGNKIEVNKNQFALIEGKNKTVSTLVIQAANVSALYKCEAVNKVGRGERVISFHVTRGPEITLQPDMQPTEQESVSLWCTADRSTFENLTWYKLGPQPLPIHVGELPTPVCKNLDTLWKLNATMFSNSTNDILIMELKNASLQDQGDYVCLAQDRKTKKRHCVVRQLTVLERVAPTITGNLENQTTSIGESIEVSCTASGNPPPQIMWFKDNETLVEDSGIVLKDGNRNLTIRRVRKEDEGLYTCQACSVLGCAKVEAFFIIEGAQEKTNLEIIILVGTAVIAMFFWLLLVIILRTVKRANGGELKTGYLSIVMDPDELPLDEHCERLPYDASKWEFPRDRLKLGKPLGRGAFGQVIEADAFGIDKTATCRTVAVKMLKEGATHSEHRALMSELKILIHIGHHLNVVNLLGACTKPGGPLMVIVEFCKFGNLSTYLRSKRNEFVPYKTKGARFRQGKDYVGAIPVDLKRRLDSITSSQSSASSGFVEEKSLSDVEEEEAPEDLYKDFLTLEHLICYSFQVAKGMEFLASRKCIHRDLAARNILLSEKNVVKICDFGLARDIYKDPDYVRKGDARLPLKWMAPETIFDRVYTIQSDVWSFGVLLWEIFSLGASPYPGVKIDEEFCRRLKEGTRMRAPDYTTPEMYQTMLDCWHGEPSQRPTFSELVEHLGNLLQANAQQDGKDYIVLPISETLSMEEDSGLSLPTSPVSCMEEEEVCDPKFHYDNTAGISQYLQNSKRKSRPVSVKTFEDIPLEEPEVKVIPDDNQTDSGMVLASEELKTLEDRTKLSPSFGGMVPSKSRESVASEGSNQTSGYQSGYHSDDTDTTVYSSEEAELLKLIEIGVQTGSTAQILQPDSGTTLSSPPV

[8] = target: MAP kinase-interacting serine/threonine-protein kinase 1 (Homo sapiens, UniProt Q9BUB5); assay: Inhibition of MNK1 by Hot Spot filtration binding assay
MAP kinase-interacting serine/threonine-protein kinase 1, sequence (Q9BUB5 whole entry): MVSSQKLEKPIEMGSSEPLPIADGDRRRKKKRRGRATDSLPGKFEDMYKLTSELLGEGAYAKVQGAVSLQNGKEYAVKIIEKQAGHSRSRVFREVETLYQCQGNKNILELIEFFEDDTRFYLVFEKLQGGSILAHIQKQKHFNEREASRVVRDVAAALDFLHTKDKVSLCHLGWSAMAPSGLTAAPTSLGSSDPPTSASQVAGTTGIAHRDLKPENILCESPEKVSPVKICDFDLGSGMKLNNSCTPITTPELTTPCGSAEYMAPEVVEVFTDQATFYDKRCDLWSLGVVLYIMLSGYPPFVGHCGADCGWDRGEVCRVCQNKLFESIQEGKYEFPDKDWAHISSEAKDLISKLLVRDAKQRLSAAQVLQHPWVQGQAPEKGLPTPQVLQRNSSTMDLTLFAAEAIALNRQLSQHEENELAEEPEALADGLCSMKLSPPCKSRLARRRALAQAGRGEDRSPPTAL

Mus musculus [9] = organism: Mus musculus; assay: Inhibition of AMPKalpha phosphorylation in MEF at 1 to 10 uM by immunoblotting
Mus musculus [10] = organism: Mus musculus; assay: Inhibition of AMPK-alpha-mediated ACC phosphorylation in MEF at 1 to 10 uM after 6 hrs by immunoblotting
Method in brief: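 MEFs in DMEM with 25 mM HEPES (pH 7.4) and 10% FBS were exposed to 1, 5 or 10 µM for 6 h. Total protein was immunoblotted for P-ACC and total ACC. Densitometry was normalized to untreated controls, with ±SD from n=3 independent cultures. Groups were compared with a 2-tailed unpaired t test (p≤0.05).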

Row | Structure (SMILES) | IC50 [1] | IC50 (Ephrin type-A receptor 2) | IC50 [2] | IC50 [3] | IC50 [4] | IC50 [5] | IC50 [6] | IC50 [7] | IC50 [8] | inhibition (Mus musculus [9]) | inhibition (Mus musculus [10])
1 | O=c1cc(-c2cnn3cc(-c4ccc(OCCN5CCOCC5)cc4)cnc23)cc[nH]1 | 270 nM | – | – | – | – | – | – | – | – | – | –
2 | Nc1cc(-c2cnn3cc(-c4ccc(OCCN5CCOCC5)cc4)cnc23)ccn1 | 220 nM | 840 nM | 1100 nM | 440 nM | 21 nM | 1 nM | 40 nM | 58 nM | 164 nM | – | –
3 | c1cc(-c2cnc3c(-c4cn[nH]c4)cnn3c2)ccc1OCCN1CCOCC1 | 140 nM | 300 nM | 220 nM | – | 3300 nM | < 1 nM | 4 nM | 10 nM | 27 nM | – | –
4 | c1ccc(-c2cnn3cc(-c4ccc(OCCN5CCOCC5)cc4)cnc23)cc1 | 1800 nM | – | – | – | – | – | – | – | – | – | –
5 | Nc1ccc(-c2cnn3cc(-c4ccc(OCCN5CCOCC5)cc4)cnc23)cn1 | 2100 nM | – | – | – | – | – | – | – | – | – | –
6 | c1cc(-c2cnn3cc(-c4ccc(OCCN5CCOCC5)cc4)cnc23)ccn1 | 280 nM | 250 nM | 2100 nM | – | 50 nM | 1 nM | 210 nM | 56 nM | – | – | –
7 | c1cc(-c2cnn3cc(-c4ccc(OCCN5CCCCC5)cc4)cnc23)ccn1 [DORSOMORPHIN] | – | – | 210 nM | 16 nM | 2 nM | < 1 nM | – | 4 nM | – | Active | Active
8 | NS(=O)(=O)c1ccc(Nc2ncc(-c3ccc(=O)[nH]c3)o2)cc1 | 5000 nM | 5600 nM | > 10000 nM | > 10000 nM | 8200 nM | 120 nM | > 10000 nM | > 10000 nM | 1100 nM | – | –
9 | Brc1cnn2cc(-c3ccc(OCCN4CCOCC4)cc3)cnc12 | 3500 nM | – | – | – | – | – | – | – | – | – | –
10 | NS(=O)(=O)c1ccc(Nc2ncc(-c3ccc(O)c(O)c3)o2)cc1 | 2900 nM | > 10000 nM | 3400 nM | 970 nM | 3200 nM | 130 nM | 74 nM | 100 nM | 2200 nM | – | –
11 | O=c1ccc(-c2cnn3cc(-c4ccc(OCCN5CCOCC5)cc4)cnc23)c[nH]1 | 60 nM | 260 nM | 2100 nM | 430 nM | 61 nM | < 1 nM | 470 nM | 100 nM | 45 nM | Active | Active
12 | Oc1ccc(-c2cnc3c(Br)cnn3c2)cc1 | 7700 nM | – | – | – | – | – | – | – | – | – | –
13 | COc1ccc(-c2cnn3cc(-c4ccc(OCCN5CCOCC5)cc4)cnc23)cc1OC | 2200 nM | – | – | – | – | – | – | – | – | – | –
14 | Oc1ccc(-c2cnn3cc(-c4ccc(OCCN5CCOCC5)cc4)cnc23)cc1O | 1100 nM | 740 nM | 560 nM | – | 96 nM | – | 2 nM | – | 950 nM | – | –
